Assays:
[1] = AUC (0 to infinity) in healthy human plasma at 1200 mg, po administered as single dose measured after 120 hrs; format: ADME, organism-based; parameters: dose 1200 mg, route oral, time infinity
Summary of the method: (§1)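 Healthy adults (6 per dose group) received a single oral suspension after an 8-h fast, with food withheld 4 h. EDTA blood was drawn predose to 120 h. Plasma was protein-precipitated with ACN and assayed by LC-MS/MS (clarithromycin internal standard; range 1–1,000 ng/ml). AUC0-last was computed by linear-up/log-down trapezoid; AUC0-∞ added Clast/λz. Values are noncompartmental means.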

[2] = AUC (0 to last) in healthy human plasma at 800 mg, po administered as single dose measured after 120 hrs; format: ADME, organism-based; parameters: dose 800 mg, route oral, time 0 - last; summary of the method: as §1
[3] = Cmax in healthy human plasma at 200 mg, po administered as single dose measured after 120 hrs; format: ADME, organism-based; parameters: dose 200 mg, route oral
Summary of the method: (§2)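 Healthy adults (n = 6 per dose) took a single oral suspension fasted (8 h before, 4 h after). Plasma was sampled from 0.25 to 120 h postdose and quantified by validated LC-MS/MS after acetonitrile precipitation (LLOQ 1 ng/ml). Cmax was read directly from observed concentration–time data; the group mean was reported.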

[4] = Cmax in healthy human plasma at 1200 mg, po administered as single dose measured after 120 hrs; format: ADME, organism-based; parameters: dose 1200 mg, route oral; summary of the method: as §2
[5] = Tmax in healthy human plasma at 100 mg, po administered as single dose measured after 120 hrs; format: ADME, organism-based
Summary of the method: (§3)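 Fasted healthy adults (n = 6 per group) took one oral suspension dose. Plasma was sampled from predose through 0.25–120 h postdose and measured by validated LC-MS/MS (lower limit 1 ng/ml). Tmax was read directly from observed concentration–time data using actual sampling times and reported as median with range.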

[6] = Tmax in healthy human plasma at 200 mg, po administered as single dose measured after 120 hrs; format: ADME, organism-based; summary of the method: as §3
[7] = Tmax in healthy human plasma at 400 mg, po administered as single dose measured after 120 hrs; format: ADME, organism-based; summary of the method: as §3
[8] = Tmax in healthy human plasma at 1200 mg, po administered as single dose measured after 120 hrs; format: ADME, organism-based; summary of the method: as §3
[9] = Half life in healthy human plasma at 200 mg, po administered as single dose measured after 120 hrs; format: ADME, organism-based
[10] = Half life in healthy human plasma at 1200 mg, po administered as single dose measured after 120 hrs; format: ADME, organism-based
[11] = Elimination rate constant in healthy human plasma at 100 mg, po administered as single dose measured after 120 hrs; format: ADME, organism-based
[12] = Apparent oral clearance in healthy human plasma at 100 mg, po administered as single dose measured after 120 hrs; format: ADME, organism-based
Summary of the method: (§4)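 Single oral suspension dose in fasted healthy adults (6 per group). Plasma was collected to 120 h and measured by LC-MS/MS (1–1,000 ng/ml). Apparent oral clearance was dose divided by AUC0-∞ (noncompartmental, linear-up/log-down trapezoid extrapolated with Clast/λz); the mean was reported.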

[13] = Apparent oral clearance in healthy human plasma at 200 mg, po administered as single dose measured after 120 hrs; format: ADME, organism-based; summary of the method: as §4
[14] = Apparent oral clearance in healthy human plasma at 400 mg, po administered as single dose measured after 120 hrs; format: ADME, organism-based; summary of the method: as §4
[15] = Apparent oral clearance in healthy human plasma at 800 mg, po administered as single dose measured after 120 hrs; format: ADME, organism-based; summary of the method: as §4
[16] = Apparent oral clearance in healthy human plasma at 1200 mg, po administered as single dose measured after 120 hrs; format: ADME, organism-based; summary of the method: as §4
[17] = Apparent volume of distribution in healthy human plasma at 400 mg, po administered as single dose measured after 120 hrs; format: ADME, organism-based
Homo sapiens [18] = assay: Renal clearance in healthy human assessed as cumulative amount excreted in urine at 800 mg, po administered as single dose measured after 48 hrs; format: ADME, organism-based; details: in vivo
Summary of the method: (§5)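 Healthy adults (6 per dose) received a single fasted oral suspension dose. Urine was collected predose and over 0–2, 2–4, 4–6, 6–8, 8–12, 12–24 and 24–48 h intervals, volumes were recorded, and aliquots were stored at −20°C. Samples were assayed by LC-MS/MS. Ae0-48 is the summed volume × concentration over all intervals; the mean was reported.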

Homo sapiens [19] = assay: Renal clearance in healthy human assessed as cumulative amount excreted in urine at 1200 mg, po administered as single dose measured after 48 hrs; format: ADME, organism-based; details: in vivo; summary of the method: as §5
[20] = Renal clearance in healthy human assessed as cumulative fraction excreted unchanged in urine at 100 mg, po administered as single dose measured after 48 hrs; format: ADME, organism-based; details: read-out: Fraction Recovered in urine
Summary of the method: (§6)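 After a single oral fasted suspension dose in healthy adults (6 per group), urine was collected in intervals to 48 h and measured by LC-MS/MS. fe0-48 = Ae0-48 (summed interval volume × concentration) / dose × 100%; the mean was reported.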

[21] = Renal clearance in healthy human assessed as cumulative fraction excreted unchanged in urine at 1200 mg, po administered as single dose measured after 48 hrs; format: ADME, organism-based; details: read-out: Fraction Recovered in urine; summary of the method: as §6
[22] = Renal clearance in healthy human at 100 mg, po administered as single dose measured after 48 hrs; format: ADME, organism-based, Kidney; details: in vivo, read-out: CL_renal (converted)
Summary of the method: (§7)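 Healthy adults (6 active per dose) got a single oral suspension dose after an 8-h fast, with food withheld 4 h. Urine over 0–48 h in intervals and serial EDTA plasma were assayed by validated LC-MS/MS, with plasma calibration from 1 to 1,000 ng/ml. CLR = Ae0-48 (urine volume × concentration summed) divided by plasma AUC0-48.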

[23] = Renal clearance in healthy human at 200 mg, po administered as single dose measured after 48 hrs; format: ADME, organism-based, Kidney; details: in vivo, read-out: CL_renal (converted); summary of the method: as §7
[24] = Renal clearance in healthy human at 1200 mg, po administered as single dose measured after 48 hrs; format: ADME, organism-based, Kidney; details: in vivo, read-out: CL_renal (converted); summary of the method: as §7
Streptococcus pyogenes = assay: Antimicrobial activity against Streptococcus pyogenes; format: functional
Homo sapiens [25] = assay: Toxicity in healthy human assessed as incidence of elevated hepatic transaminase levels at 100 to 1200 mg, po administered as single dose; format: organism-based; details: in vivo
Summary of the method: (§8)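 Randomized, double-blind, placebo-controlled single ascending dose study with eight subjects per group (6 drug, 2 placebo of microcrystalline cellulose). Subjects were fasted before dosing. Safety labs were done at 120 h, with a full chemistry panel also at 72 and 96 h for the top dose. Final evaluation on day 8–10, with adverse events recorded.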

Homo sapiens [26] = assay: Toxicity in healthy human assessed as changes in direct and total bilirubin level at 100 to 1200 mg, po administered as single dose; format: organism-based; details: in vivo; summary of the method: as §8
Homo sapiens [27] = assay: Toxicity in healthy human assessed as changes in vital signs at 100 to 1200 mg, po administered as single dose; format: organism-based; details: in vivo
Summary of the method: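 Vital signs were taken predose and during an in-house stay (48 h for groups 1–4, 120 h for the top dose). Outpatient visits at 72, 96 and 120 h followed a single fasted oral dose, in a double-blind, placebo-controlled design with 6 active and 2 placebo per group.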

Homo sapiens [28] = assay: Toxicity in healthy human assessed as changes in ECG parameters signs at 100 to 1200 mg, po administered as single dose; format: organism-based; details: in vivo
Homo sapiens [29] = assay: Toxicity in healthy human assessed as changes in physical parameters signs at 100 to 1200 mg, po administered as single dose; format: organism-based; details: in vivo
[30] = AUC (0 to infinity) in healthy human plasma at 100 mg, po administered as single dose measured after 120 hrs; format: ADME, organism-based; parameters: dose 100 mg, route oral, time infinity; summary of the method: as §1
[31] = AUC (0 to infinity) in healthy human plasma at 200 mg, po administered as single dose measured after 120 hrs; format: ADME, organism-based; parameters: dose 200 mg, route oral, time infinity; summary of the method: as §1

`CC[C@H]1OC(=O)[C@H](C)C(=O)[C@H](C)[C@@H](O[C@@H]2O[C@H](C)C[C@H](N(C)C)[C@H]2O)[C@@]2(C)C[C@@H](C)/C(=N\C(C)=O)[C@H](C)[C@@H](OC/C(=N\OCc3ccc(-n4cccn4)nc3)CO2)[C@]1(C)O` [MODITHROMYCIN] showed an AUC(0-inf) [1] of 38.3 µg·h/mL, an AUC(0-t) at 120 h [2] of 33.4 µg·h/mL and a Cmax [3] of 0.36 µg/mL. The Cmax [4] was 1.08 µg/mL, the Tmax [5] was 1.75 h and the Tmax [6] was 2.5 h. The Tmax [7] was 3.25 h, the Tmax [8] was 5 h and the half-life [9] was 15.8 h. For the same compound, the half-life [10] was 20.1 h, the k el at 120 h [11] was 1.23e-05 s⁻¹ and the CL/F [12] was 485 mL/min. It also gave a CL/F [13] of 432 mL/min, a CL/F [14] of 463 mL/min and a CL/F [15] of 393 mL/min. For the same compound, the CL/F [16] was 523 mL/min, the Vd/F [17] was 635 L and the “Amount Recovered in urine” value (Homo sapiens [18]) was 91.1 mg. For the same compound, the “Amount Recovered in urine” value (Homo sapiens [19]) was 70.1 mg, the dose excreted at 48 h [20] was 8.57% and the dose excreted at 48 h [21] was 5.84%. It also gave a CL renal at 48 h [22] of 46.3 mL/min, a CL renal at 48 h [23] of 60.3 mL/min and a CL renal at 48 h [24] of 41.3 mL/min. The Ratio (Streptococcus pyogenes) was 32, the Activity (Homo sapiens [25]) was 23% and the Activity (Homo sapiens [26]) was “Non-toxic”. The Activity (Homo sapiens [27]) was “Non-toxic”, the Activity (Homo sapiens [28]) was “Non-toxic” and the Activity (Homo sapiens [29]) was “Non-toxic”. The AUC(0-inf) [30] was 3.43 µg·h/mL and the AUC(0-inf) [31] was 7.71 µg·h/mL.

— ChEMBL document CHEMBL1649161, “Pharmacokinetics of EDP-420 after ascending single oral doses in healthy adult volunteers” (Antimicrob Agents Chemother, 2009)
